Most compounds without a hit are left out; they make up all but 1.3% or so of the library.
S1P3 antagonist – S1P3 (human) receptor antagonism. CHO S1P3 NFAT-BLA reporter, FRET fluorescence, antagonist mode. inhibition, % at 4.98 µM. hit rate 0.27% among 170,000;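 active = inhibition above the plate cutoff, the mean inhibition of test wells on that plate plus 3 SD, cut at about 28% in these data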;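 note: cells challenged with S1P at its EC80 of 0.8 µM; blue over green emission ratio from cleaved BLA substrate after 4 h stimulation; 0% = S1P-stimulated wells and 100% = unstimulated DMSO-only wells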
Hsp70 activator – transcriptional activators of Hsp70 | hit rate 0.04% among 200,000 | activation, % at 10 µM | HeLa Hsp70 promoter luciferase reporter, luminescence; scaled: vehicle 0, proteasome-inhibitor control 100% | AID 1203;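 active = activation above the mean across all tested compounds plus 3 SD, cutoff set per campaign, cut at about 5.5% in these data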;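 note: 100% = MG132 at 30 µM as the positive control and 0% = DMSO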
Dynein cargo inh – blocks dynein driven cargo transport along microtubules | AID 1381 | 3617.4 mouse cells, GR-EGFP nuclear translocation imaging; test concentration mostly 20 µM; stimulated with dexamethasone, 1 µM; stronger effect = lower value | hit rate 0.47% among 220,000 | z-score, hits read low;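 active = plate z-score of nuclear minus cytoplasmic receptor signal below a set negative limit, without overly bright fluorescence or cell loss, cut at about -3.5 in these data, passing the limit was not always enough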;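 note: z-score of nuclear minus cytoplasmic ring GR-EGFP intensity difference per well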
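medium = tetracycline-free induction medium containing charcoal-stripped FBS | also added = 1.0 µM final dexamethasone stimulus | schedule = 48 h induction, 1 h compound, 30 min dex at 37 °C | technique = fixed, Hoechst-stained cells imaged at 10x for EGFP | measure = GR-EGFP nuclear translocation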
S1P4 agonist – activates the human S1P4 receptor; activation, % at 4.98 µM; O95977; hit rate 0.35% among 220,000; S1P4-expressing cell line, agonist reporter assay; in the data active = activation above about 11%;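 note: 0% = DMSO vehicle and 100% = reference agonist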
Target sequence (O95977 whole entry, looked up): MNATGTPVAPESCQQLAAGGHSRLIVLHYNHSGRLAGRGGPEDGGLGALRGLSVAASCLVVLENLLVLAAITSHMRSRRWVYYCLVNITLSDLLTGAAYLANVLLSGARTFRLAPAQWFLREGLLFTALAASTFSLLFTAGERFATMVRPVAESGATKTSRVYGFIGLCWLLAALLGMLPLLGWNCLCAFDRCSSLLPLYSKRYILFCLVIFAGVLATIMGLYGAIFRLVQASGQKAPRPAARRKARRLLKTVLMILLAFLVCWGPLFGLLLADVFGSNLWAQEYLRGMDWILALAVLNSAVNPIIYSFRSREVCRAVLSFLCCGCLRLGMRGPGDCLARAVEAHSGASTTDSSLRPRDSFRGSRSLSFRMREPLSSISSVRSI
S1P4 antagonist – antagonists of human S1P4 receptor; O95977; S1P4-expressing cells, antagonist mode, reporter read-out; inhibition, % at 4.98 µM; hit rate 0.26% among 220,000; AID 1510; in the data active = inhibition above about 29%;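 note: 0% = wells stimulated with agonist and 100% = vehicle wells without agonist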
Mdm2 ligase inh – blocks human Mdm2 ubiquitin ligase activity. cell-based MDM2 ubiquitination luciferase reporter, 2 h; 0 = plate control, 100 = twice control, blank-subtracted. signal enhancement, % at 5 µM. hit rate 0.11% among 210,000. AID 1230. Q00987;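 active = signal enhancement of 30% or more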;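 note: luminescence tracks abundance of the self-degrading MDM2-luciferase fusion protein; higher signal means inhibition of MDM2 E3 ligase activity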
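Test system: mammalian cells stably expressing self-ubiquitinating, self-degrading MDM2 E3–luciferase fusion; Amount: 2000 cells in each well; Medium: DMEM; Schedule: 4 h settle plus 2 h compound, 37 °C; Technique: SteadyLite luciferase luminescence after 15 min room-temperature reagent incubation; Benchmarks: plate control and blank wells.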
Dynein inh conf – dynein cargo transport inhibition, confirmation; 3617.4 GR-EGFP nuclear translocation imaging, dexamethasone-induced; AID 463116; hit rate 69% among 1,000; calls only at 20 µM; shares compounds with Dynein cargo inh;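 active = inhibition of receptor movement into the nucleus at or above a set limit in both runs, with normal cell brightness and cell count; inconclusive = limit reached in only one run, brightness and count normal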;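 note: dexamethasone at 1 µM final in well for 30 min; nuclear minus cytoplasmic GR-EGFP mean intensity difference in channel 2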
* = called active by the depositor; i = inactive; ? = inconclusive; nt = not tested or not shown; + = active, no number.

SMILES	S1P3 antagonist	Hsp70 activator	Dynein cargo inh	S1P4 agonist	S1P4 antagonist	Mdm2 ligase inh	Dynein inh conf
CC(C)c1ccc(CN2CCN(C(=O)CCl)CC2)cc1	-9	0	-5.9*	-1	4	-18	+
O=[N+]([O-])c1c(NCCCO)cc(SCc2ccco2)c2nonc12	6	0	-3.5*	0	-12	0	+
NCCc1c(-c2ccccc2)n(-c2ccccc2)c2ccccc12	-10	0	-1.5	0	-2	-5	nt
Cc1cc(C)cc(Nc2nc3ccccc3c(=O)[nH]2)c1	11	0	0.64	-1	-5	19	nt
N#Cc1cc(-c2ccccc2)nc(Oc2ccc(Cl)cc2)n1	2	0	-4.3*	-2	-15	-27	+
O=C(Nc1ccc(/C=C/c2nc3ccccc3o2)cc1)c1ccc(F)cc1	nt	0	-0.14	-1	-6	-12	nt
Clc1nc(CN2CCCCC2)nc2sc3c(c12)CCCC3	-13	0	-3.7*	-1	0	-7	i
N/C(=C\C(=O)c1cc(Cl)ccc1O)C(Cl)(Cl)Cl	-15	nt	-5*	2	6	-1	+
Cc1ccc(N(CCC#N)C(=O)CCl)cc1C	-9	0	-4.4*	-1	-11	-11	+
Cc1ccc(O)c(C2=Nc3ccccc3C2(C)C)c1	-16	0	0.11	0	-8	-41	nt
Cc1cc(C)c(C)c(S(=O)(=O)N2CCN(c3ccc(O)cc3)CC2)c1C	-1	0	0.0019	1	-3	-12	nt
CSC1=C(C#N)C(=O)NC(c2ccccc2O)S1 (stereo not given)	-11	nt	-2	-1	-1	-10	nt
CCN(CC)c1ccc(/C=C2/SC(=O)N(C(C)C)C2=O)o1	-2	0	-4	1	8	1	+
CCOCCCn1c(=S)[nH]c2cc(C(=O)NCCCN(CC)CC)ccc2c1=O	-2	0	-0.61	0	-8	-7	nt
COc1cccc(-c2nnc(SCC(=O)Nc3cc(C)on3)o2)c1	-13	0	0.13	0	-20	5	nt
CC1(C)CC2CC(C)(CN2C(=O)c2ccc([N+](=O)[O-])cc2[N+](=O)[O-])C1 (stereo not given)	13	-1	-0.84	-1	0	-10	nt
CC(C)(C)c1ccc(C(=O)CC(=O)c2cc(Cl)ccc2O)cc1	nt	0	-0.43	0	6	2	nt
CCNS(=O)(=O)c1ccc(NC(=O)Cn2cc([N+](=O)[O-])cn2)cc1	7	0	-0.049	0	0	-12	nt
Cc1ccc(Sc2ccc(NC(=O)CCl)cc2)cc1C	2	0	-4.5*	-1	5	-10	+
CCN(C(=O)CN1CC(C)OC(C)C1)c1c(N)n(Cc2ccccc2)c(=O)[nH]c1=O (stereo not given)	-17	0	0.24	0	-31	-27	nt
Clc1ccc(N2CCN(c3ncnc4c3oc3ccccc34)CC2)cc1	14	nt	nt	nt	nt	nt	nt
C/C(CCc1oc2c(Br)cc(Br)cc2c1-c1ccc(C)o1)=N\O	nt	0	-4.1*	0	3	14	i
CC(NCC(O)COCCC12CC3CC(CC(C3)C1)C2)c1ccccc1 (stereo not given)	-4	0	-5.2*	-1	18	-12	i
O=C(Cn1c(=O)oc2cc(S(=O)(=O)NCc3ccccc3)ccc21)N1CCCC1	-6	nt	-5.2*	1	-6	-6	i
Cc1ccc(S(=O)(=O)Oc2ccccc2/C=N/NC(N)=S)cc1	nt	0	-0.29	-2	8	-22	nt
SMILES	S1P3 antagonist	Hsp70 activator	Dynein cargo inh	S1P4 agonist	S1P4 antagonist	Mdm2 ligase inh	Dynein inh conf
CCCCC(=O)Nc1ccc(Br)cn1	nt	0	-0.25	-2	-5	-1	nt
O=C(O)c1ccc(S(=O)(=O)c2ccc3c(c2)C(=O)N(CC2CCCO2)C3=O)cc1 (stereo not given)	-15	0	1.7	-4	4	-18	nt
O=C(CNc1n[nH]c(=O)[nH]c1=O)N/N=C/C1CC=CCC1 (stereo not given)	-10	nt	1.7	7	21	-5	nt
Cc1ccc(-c2c(C)sc3ncn(CC(=O)N4CCOCC4)c(=O)c23)cc1C	-6	nt	-0.27	0	-19	nt	nt
NS(=O)(=O)c1ccc(N2N=C(c3ccccc3)CC2c2cccc(F)c2)cc1 (stereo not given)	-11	-1	-1	11	-14	-2	nt
CCCCc1cc(O)c(CCCC)c(O)c1	26	0	-3.9*	2	-5	5	+
O=[N+]([O-])c1cc(Cl)c2cccnc2c1O	-7	0	0.38	2	-22	-6	nt
